Reference: ChEMBL document CHEMBL1145456, “Antitumor agents 253. Design, synthesis, and antitumor evaluation of novel 9-substituted phenanthrene-based tylophorine derivatives as potential anticancer agents” (J Med Chem, 2007)
The source made the active and inactive calls. The rule behind the calls is not given here.

What was measured:
A549 [1] = assay: Cytotoxicity against human A549 cells by SRB microtiter plate assay; assay type: functional, cell-based
How it was run: (§1)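 Cells were cultured at 37 °C, 5% CO₂, in RPMI-1640 with 25 mM HEPES, 2% bicarbonate, 10% FBS and kanamycin. Compounds were added from DMSO stocks, final DMSO ≤1% (v/v). IC₅₀ was interpolated from dose-response data. Each test was run in triplicate in independent experiments.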

KB = assay: Cytotoxicity against human KB cells by SRB microtiter plate assay; assay type: functional, cell-based
How it was run: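 KB cells grown at 37 °C, 5% CO₂, humidified, in RPMI-1640 with 25 mM HEPES, 2% (w/v) sodium bicarbonate, 10% FBS and 100 µg/mL kanamycin. Compounds were added from DMSO stocks, with final DMSO at or below 1% (v/v). IC₅₀ was interpolated from dose-response data. Each test was run in triplicate, and independent tests were repeated.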

DU-145 = assay: Cytotoxicity against human DU145 cells by SRB microtiter plate assay; assay type: functional, cell-based; how it was run: as §1
ZR-75-1 = assay: Cytotoxicity against human ZR751cells by SRB microtiter plate assay; assay type: functional, cell-based; how it was run: as §1
[2] = Cytotoxicity against multidrug resistant human KB-Vin cells by SRB microtiter plate assay; assay type: functional, cell-based; how it was run: as §1
A549 [3] = assay: Antitumor activity against human A549 xenografted SCID mouse model at 10 mg/kg, ip after 5 days; assay type: functional, organism-based; parameters: dose 10 mg/kg
How it was run: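 Male SCID mice were inoculated s.c. on the dorsal side with 1.5 × 10⁷ A549 cells. Day 1 was when tumors reached ≥5 mm; groups of six. Dosing ip at 10 mL/kg every 4 days for six doses. Tumor size and body weight recorded every 4 days. Tumor weight = length × width² × 0.5. T/C = (Tn−T1)/(Cn−C1) × 100% against vehicle.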

COc1ccc2c(CN3CCN(c4ccc(Cl)cc4)CC3)cc3cc4c(cc3c2c1)OCO4
IC50 (A549 [1]; Homo sapiens, A549): 65200 nM

COc1ccc2c(CN3CCN(c4ccccc4Cl)CC3)cc3cc4c(cc3c2c1)OCO4
Activity (A549 [1]): inactive

COc1ccc2c(CN3CCC(CO)CC3)cc3cc4c(cc3c2c1)OCO4 [listing 1 of 3 here]
IC50 (A549 [1]; Homo sapiens, A549): 80 nM | IC50 (KB; kb): 240 nM | IC50 (DU-145; du-145): 30 nM | IC50 (ZR-75-1; zr-75-1): 30 nM | IC50 [2]: 90 nM

COc1ccc2c(CNCCCCCO)cc3cc4c(cc3c2c1)OCO4
IC50 (A549 [1]; Homo sapiens, A549): 270 nM

COc1ccc2c(CN3CCC(CCO)CC3)cc3cc4c(cc3c2c1)OCO4 [listing 1 of 2 here]
IC50 (A549 [1]; a549): 90 nM | IC50 (KB; kb): 200 nM | IC50 (DU-145; Homo sapiens, DU-145): 100 nM | IC50 (ZR-75-1; Homo sapiens, ZR-75-1): 20 nM | IC50 [2]: 200 nM

COc1ccc2c(CNCCCCCCCCCCC(=O)O)cc3cc4c(cc3c2c1)OCO4
IC50 (A549 [1]; Homo sapiens, A549): 3200 nM

O=C(O)C1CCN(Cc2cc3cc4c(cc3c3cc(OCc5ccccc5)ccc23)OCO4)CC1
IC50 (A549 [1]; Homo sapiens, A549): 2100 nM

COc1ccc2c(CN3CCC[C@H]3C(=O)O)cc3cc4c(cc3c2c1)OCO4
IC50 (A549 [1]; Homo sapiens, A549): 2100 nM

OC[C@@H]1CCCCN1Cc1cc2cc3c(cc2c2cc(OCc4ccccc4)ccc12)OCO3
IC50 (A549 [1]; Homo sapiens, A549): 1300 nM

COc1ccc2c3c(c4cc(OC)c(OC)cc4c2c1)C[C@H]1CCCN1C3 [(-)-ANTOFINE]
IC50 (A549 [1]; Homo sapiens, A549): 8 nM | IC50 (KB; Homo sapiens, KB): 13 nM | IC50 (DU-145; Homo sapiens, DU-145): 9 nM | IC50 (ZR-75-1; Homo sapiens, ZR-75-1): 8 nM | IC50 ([2]; Homo sapiens, KBVIN): 9 nM

COc1ccc2c(CN3CCCC[C@H]3CO)cc3cc4c(cc3c2c1)OCO4 [listing 1 of 2 here]
IC50 (DU-145; du-145): 90 nM | IC50 (ZR-75-1; zr-75-1): 80 nM | IC50 [2]: 90 nM

COc1ccc2c(CNCCCCCCO)cc3cc4c(cc3c2c1)OCO4 [listing 1 of 2 here]
IC50 (KB; Homo sapiens, KB): 230 nM | IC50 (DU-145; du-145): 70 nM | IC50 (ZR-75-1; Homo sapiens, ZR-75-1): 80 nM | IC50 [2]: 160 nM

COc1ccc2c(CN3CCC[C@@H]3C(=O)O)cc3cc4c(cc3c2c1)OCO4
IC50 (A549 [1]; Homo sapiens, A549): 5200 nM

COc1cccc2c1C(=O)c1c(O)c3c(c(O)c1C2=O)C[C@@](O)(C(=O)CO)C[C@@H]3O[C@H]1C[C@H](N)[C@H](O)[C@H](C)O1 [DOXORUBICIN]
IC50 (A549 [1]; Homo sapiens, A549): 180 nM | IC50 (KB; Homo sapiens, KB): 180 nM | IC50 (DU-145; Homo sapiens, DU-145): 130 nM | IC50 (ZR-75-1; Homo sapiens, ZR-75-1): 40 nM | IC50 ([2]; Homo sapiens, KBVIN): > 4000 nM

COc1ccc2c(CN3CCC[C@H]3CO)cc3cc4c(cc3c2c1)OCO4
IC50 (A549 [1]; Homo sapiens, A549): 700 nM

COc1cc([C@@H]2c3cc4c(cc3[C@@H](O[C@@H]3O[C@@H]5CO[C@@H](C)O[C@H]5[C@H](O)[C@H]3O)[C@H]3COC(=O)[C@H]23)OCO4)cc(OC)c1O [ETOPOSIDE]
IC50 (A549 [1]; Homo sapiens, A549): 1400 nM | IC50 (KB; Homo sapiens, KB): 4800 nM | IC50 (DU-145; Homo sapiens, DU-145): 2400 nM | IC50 (ZR-75-1; Homo sapiens, ZR-75-1): 3100 nM | IC50 ([2]; Homo sapiens, KBVIN): > 10000 nM

COc1ccc2c(CN3CCC[C@@H]3CO)cc3cc4c(cc3c2c1)OCO4
IC50 (A549 [1]; Homo sapiens, A549): 1100 nM

O=C(O)[C@@H]1CCCCN1Cc1cc2cc3c(cc2c2cc(OCc4ccccc4)ccc12)OCO3
IC50 (A549 [1]; Homo sapiens, A549): 3200 nM

COc1ccc2c(CN3CCC(CCO)CC3)cc3cc4c(cc3c2c1)OCO4 [listing 2 of 2 here]
IC50 (A549 [1]; Homo sapiens, A549): 150 nM | IC50 (KB; kb): 420 nM | IC50 (DU-145; du-145): 150 nM | IC50 (ZR-75-1; zr-75-1): 30 nM | IC50 [2]: 500 nM

COc1ccc2c(CNCCCCC(=O)O)cc3cc4c(cc3c2c1)OCO4
IC50 (A549 [1]; Homo sapiens, A549): 1300 nM

COc1ccc2c(CNCCCCCC(=O)O)cc3cc4c(cc3c2c1)OCO4
IC50 (A549 [1]; Homo sapiens, A549): 800 nM | IC50 (KB; Homo sapiens, KB): 330 nM | IC50 (DU-145; Homo sapiens, DU-145): 670 nM | IC50 (ZR-75-1; Homo sapiens, ZR-75-1): 540 nM | IC50 ([2]; Homo sapiens, KBVIN): 830 nM

OCC1CCN(Cc2cc3cc4c(cc3c3cc(OCc5ccccc5)ccc23)OCO4)CC1
IC50 (A549 [1]; Homo sapiens, A549): 700 nM

COc1ccc2c(CN3CCN(CCO)CC3)cc3cc4c(cc3c2c1)OCO4
IC50 (A549 [1]; Homo sapiens, A549): 630 nM | IC50 (KB; Homo sapiens, KB): 500 nM | IC50 (DU-145; Homo sapiens, DU-145): 250 nM | IC50 (ZR-75-1; Homo sapiens, ZR-75-1): 230 nM | IC50 ([2]; Homo sapiens, KBVIN): 510 nM

COc1ccc2c(CN3CCCC[C@H]3CO)cc3cc4c(cc3c2c1)OCO4 [listing 2 of 2 here]
IC50 (A549 [1]; Homo sapiens, A549): 160 nM | IC50 (KB; Homo sapiens, KB): 120 nM | IC50 (DU-145; du-145): 210 nM | IC50 (ZR-75-1; Homo sapiens, ZR-75-1): 100 nM | IC50 ([2]; Homo sapiens, KBVIN): 160 nM

COc1ccc2c(CN3CCC(CO)CC3)cc3cc4c(cc3c2c1)OCO4 [listing 2 of 3 here]
Activity (A549 [3]): Active

COc1ccc2c(CN3CCC(CO)CC3)cc3cc4c(cc3c2c1)OCO4 [listing 3 of 3 here]
IC50 (A549 [1]; a549): 70 nM | IC50 (KB; kb): 70 nM | IC50 (DU-145; Homo sapiens, DU-145): 50 nM | IC50 (ZR-75-1; Homo sapiens, ZR-75-1): 40 nM | IC50 [2]: 40 nM

CC[C@H]1CN2CCc3cc(OC)c(OC)cc3[C@@H]2C[C@@H]1C[C@H]1NCCc2cc(OC)c(OC)cc21 [EMETINE]
IC50 (A549 [1]; Homo sapiens, A549): 40 nM | IC50 (KB; Homo sapiens, KB): 40 nM | IC50 (DU-145; Homo sapiens, DU-145): 60 nM | IC50 (ZR-75-1; Homo sapiens, ZR-75-1): 100 nM | IC50 ([2]; Homo sapiens, KBVIN): > 2000 nM

COc1ccc2c(CN3CCC(C(=O)O)CC3)cc3cc4c(cc3c2c1)OCO4
IC50 (A549 [1]; Homo sapiens, A549): 230 nM | IC50 (KB; Homo sapiens, KB): 150 nM | IC50 (DU-145; Homo sapiens, DU-145): 310 nM | IC50 (ZR-75-1; Homo sapiens, ZR-75-1): 250 nM | IC50 ([2]; Homo sapiens, KBVIN): 380 nM

CC[C@]1(O)C[C@H]2CN(CCc3c([nH]c4ccccc34)[C@@](C(=O)OC)(c3cc4c(cc3OC)N(C=O)[C@H]3[C@@](O)(C(=O)OC)[C@H](OC(C)=O)[C@]5(CC)C=CCN6CC[C@]43[C@@H]65)C2)C1 [VINCRISTINE]
IC50 (A549 [1]; Homo sapiens, A549): 40 nM | IC50 (KB; Homo sapiens, KB): 6 nM | IC50 (DU-145; Homo sapiens, DU-145): 85 nM | IC50 (ZR-75-1; Homo sapiens, ZR-75-1): 40 nM | IC50 ([2]; Homo sapiens, KBVIN): 5300 nM

COc1ccc2c(CNCCCCCCCCCCCO)cc3cc4c(cc3c2c1)OCO4
IC50 (A549 [1]; Homo sapiens, A549): 2600 nM

COc1ccc2c(CNCCCCCCO)cc3cc4c(cc3c2c1)OCO4 [listing 2 of 2 here]
IC50 (A549 [1]; Homo sapiens, A549): 200 nM | IC50 (KB; kb): 250 nM | IC50 (DU-145; du-145): 440 nM | IC50 (ZR-75-1; zr-75-1): 130 nM | IC50 [2]: 350 nM

COc1ccc2c(CN3CCN(c4ccc(O)cc4)CC3)cc3cc4c(cc3c2c1)OCO4
IC50 (A549 [1]; Homo sapiens, A549): 220 nM | IC50 (KB; Homo sapiens, KB): 130 nM | IC50 (DU-145; Homo sapiens, DU-145): 150 nM | IC50 (ZR-75-1; Homo sapiens, ZR-75-1): 180 nM | IC50 ([2]; Homo sapiens, KBVIN): 340 nM

COc1ccc2c(CN3CCN(CCOCCO)CC3)cc3cc4c(cc3c2c1)OCO4
IC50 (A549 [1]; Homo sapiens, A549): 57100 nM

COc1ccc2c(CN3CCCC[C@H]3C(=O)O)cc3cc4c(cc3c2c1)OCO4
IC50 (A549 [1]; Homo sapiens, A549): 500 nM
